Assay results from ChEMBL document CHEMBL1152982, “Synthetic analogue of rocaglaol displays a potent and selective cytotoxicity in cancer cells: involvement of apoptosis inducing factor and caspase-12” (J Med Chem, 2009).
Activity calls are given as the source filed them. The rule behind the calls is not given here.

Columns and labels:
Mus musculus [1] = assay: Toxicity in B6 mouse assessed as diarrhea at 0.1 mg/kg, ip twice a day for 4 consecutive days measured on day 13; format: organism-based; design: dose 0.1 mg/kg, route intraperitoneal; conditions: in vivo
Summary of the method: (§1)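 Male B6 mice dosed i.p. at 0.1 mg/kg twice daily for four consecutive days; body weight recorded daily over 13 days and signs of acute toxicity such as diarrhea noted.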

H9c2 [2] = assay: Cytotoxicity against rat H9c2 cells at 20 nM after 48 hrs by FACS analysis; format: cell-based; conditions: h9c2, 48 h, 0.02 µM
Summary of the method: (§2)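 Rat H9c2 cardiomyoblasts treated 24 h (0.5-50 nM) or 24, 48 and 72 h (20 nM) versus vehicle; annexin V plus propidium iodide labeling and FACS for apoptosis; viability in parallel by MTS; doxorubicin 1 μM as positive control.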

KB = assay: Cytotoxicity against human KB cells after 72 hrs by MTS assay; format: functional, cell-based
Summary of the method: (§3)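 Human cancer lines treated for 72 h and proliferation/viability read by MTS assay; dose-response curves in duplicate with IC50 taken from the curves; MCF7R is the P-gp (MDR1)-expressing resistant line.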

MCF7 [3] = assay: Cytotoxicity against human MCF7 cells after 72 hrs by MTS assay; format: functional, cell-based; conditions: Homo sapiens, MCF7, 72 h; read-out: IC50; summary of the method: as §3
MCF7 [4] = assay: Cytotoxicity against human MCF7 cells expressing P-glycoprotein after 72 hrs by MTS assay; format: functional, cell-based; conditions: Homo sapiens, MCF7, 72 h; read-out: IC50; summary of the method: as §3
HCT-116 = assay: Cytotoxicity against human HCT116 cells after 72 hrs by MTS assay; format: functional, cell-based; conditions: HCT-116, 72 h; summary of the method: as §3
HCT-15 = assay: Cytotoxicity against human HCT15 cells after 72 hrs by MTS assay; format: functional, cell-based; conditions: Homo sapiens, HCT-15, 72 h; read-out: IC50; summary of the method: as §3
HL-60 [5] = assay: Cytotoxicity against human HL60 cells after 72 hrs by MTS assay; format: functional, cell-based; conditions: HL-60, 72 h
Summary of the method: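 HL60 cells exposed to compound for 72 h; proliferation/viability read by MTS assay. IC50 taken from dose-response curves run in duplicate.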

[6] = target: ATP-dependent translocase ABCB1 (Homo sapiens, UniProt P08183); assay: Inhibition of P-glycoprotein expressing human MCF7 cells assessed as change in rhodamine 123 efflux at 0.1 to 1 uM; format: cell-based
HepG2 [7] = assay: Enhancement of doxorubicin-induced cytotoxicity against human HepG2 cells after 72 hrs by MTS assay; format: functional, cell-based
Summary of the method: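 HepG2 cells given the test agent alone or together with 150 nM doxorubicin for 72 h; proliferation by MTS assay; duplicate experiments, n = 3.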

H9c2 [8] = assay: Induction of apoptosis in rat H9c2 cells at 0.5 to 50 nM after 24 hrs by FACS analysis; format: cell-based; conditions: h9c2, 24 h, 0.05 µM; summary of the method: as §2
H9c2 [9] = assay: Induction of apoptosis in rat H9c2 cells at 20 nM after 48 hrs by FACS analysis; format: cell-based; conditions: h9c2, 48 h, 0.02 µM; summary of the method: as §2
H9c2 [10] = assay: Induction of apoptosis in rat H9c2 cells at 20 nM after 72 hrs by FACS analysis; format: cell-based; conditions: h9c2, 72 h, 0.02 µM; summary of the method: as §2
HepG2 [11] = assay: Cytotoxicity against human HepG2 cells after 72 hrs by MTS assay; format: functional, cell-based; conditions: Homo sapiens, HepG2, 72 h; read-out: IC50; summary of the method: as §3
Mus musculus [12] = assay: Toxicity in B6 mouse assessed as body weight loss at 0.1 mg/kg, ip twice a day for 4 consecutive days measured on day 13; format: organism-based; design: dose 0.1 mg/kg, route intraperitoneal; conditions: in vivo; summary of the method: as §1
HL-60 [13] = assay: Cell cycle arrest in human HL60 cells assessed as increase in G0/G1 peak at 200 nM after 48 hrs by FACS analysis; format: functional, cell-based
Summary of the method: (§4)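 HL60 cells treated for 48 h; vehicle control 1% DMSO, doxorubicin as positive control. Propidium iodide staining, DNA content by flow cytometry giving cell-cycle distribution (G2/M, G0-G1 peaks); n = 4, each sample in duplicate.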

HL-60 [14] = assay: Cell cycle arrest in human HL60 cells assessed as increase in G0/G1 peak at 20 nM after 48 hrs by FACS analysis; format: functional, cell-based; summary of the method: as §4
HL-60 [15] = assay: Induction of apoptosis in human HL60 cells assessed as cell killing at 20 nM after 72 hrs by annexin V flow cytometry; format: functional, cell-based
Summary of the method: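 HL60 cells treated with 20 nM for 72 h; apoptosis quantified by annexin V staining and flow cytometry.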

HL-60 [16] = assay: Induction of apoptosis in human HL60 cells assessed as caspase 3/7-mediated DEVD-AMC substrate cleavage at 1 to 1000 nM after 48 hrs by spectroscopy; format: functional, cell-based
Summary of the method: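 HL60 cells treated 48 h, doxorubicin as positive control; whole-cell extracts incubated with DEVD-AMC, fluorescence release followed over time; rate from slope of linear phase, expressed as fold-activation over DMSO-treated control.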

HL-60 [17] = assay: Induction of apoptosis in human HL60 cells assessed as caspase 3/7-mediated DEVD-AMC substrate cleavage at 24 to 72 hrs by spectroscopy; format: functional, cell-based
HL-60 [18] = assay: Induction of apoptosis in human HL60 cells assessed as […] mediated LEHD-AMC substrate cleavage at 1 to 1000 nM after 48 hrs by spectroscopy; format: functional, cell-based
HL-60 [19] = assay: Induction of apoptosis in human HL60 cells assessed as caspase 9-mediated […]-AMC substrate cleavage at 1 to 1000 nM after 48 hrs by spectroscopy; format: functional, cell-based
HL-60 [20] = assay: Antiproliferative activity against human HL60 cells at 50 nM in presence of caspase inhibitor Z-VAD-FMK; format: functional, cell-based
Summary of the method: (§5)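 HL60 cells exposed for 72 h, with or without co-treatment with Z-VAD-FMK (50 μM), necrostatin-1 (50 μM) or 3-methyladenine (2 mM). Antiproliferative effect was compared against vehicle.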

HL-60 [21] = assay: Antiproliferative activity against human HL60 cells at 50 nM in presence of […] inhibitor necrostatin 1; format: functional, cell-based; summary of the method: as §5
HL-60 [22] = assay: Antiproliferative activity against human HL60 cells at 50 nM in presence of […] inhibitor 3-methyladenine; format: functional, cell-based; summary of the method: as §5
HL-60 [23] = assay: Inhibition of proteasome activity in human HL60 cells at 2 to 20 nM
Summary of the method: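 Lysates of HL60 cells incubated with compound; in vitro chymotrypsin-like and trypsin-like proteasome activities measured with fluorogenic AMC substrates (LLVY-AMC, RLR-AMC).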

Oryctolagus cuniculus = organism: Oryctolagus cuniculus; assay: Inhibition of capped and polyadenylated luciferase mRNA […] in rabbit reticulocyte lysate at 10000 nM after 1 hr; format: functional
Summary of the method: (§6)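 Cell-free translation of capped, polyadenylated luciferase mRNA in rabbit reticulocyte lysate, luciferase output as read-out; incubation 1 h; IC50 derived.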

HeLa [24] = assay: Induction of eIF-2alpha phosphorylation in human HeLa cells at 100 uM by Western blotting; format: functional, cell-based
Summary of the method: (§7)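 HeLa cells treated 1 h with DMSO, sodium arsenite (500 μM, positive control) or compound (100 or 500 μM); 10 μg total protein by SDS-PAGE/Western blot with anti-eIF2α and anti-phospho-eIF2α, ECL detection.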

HeLa [25] = assay: Induction of eIF-2alpha phosphorylation in human HeLa cells at 500 uM by Western blotting; format: functional, cell-based; summary of the method: as §7
HeLa [26] = assay: Induction of stress granules in human HeLa cells assessed as MLN51 and FMRP marker protein at >10 uM; format: functional, cell-based
Summary of the method: (§8)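 HeLa on coverslips in DMEM/5% FCS, cultured 24 h, then exposed to 50 nM-500 μM for 30 min to 8 h; immunofluorescence for stress-granule markers MLN51 (rabbit) and FMRP (mouse); cycloheximide 10 μg/mL and puromycin 100 μg/mL (1 h) as positive controls.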

HeLa [27] = assay: Induction of stress granules in human HeLa cells assessed as MLN51 and FMRP marker protein at 100 uM after 2 hrs; format: functional, cell-based; summary of the method: as §8
HeLa [28] = assay: Induction of stress granules in human HeLa cells assessed as MLN51 and FMRP marker protein at 500 nM after 8 hrs; format: functional, cell-based; summary of the method: as §8
HeLa [29] = assay: Induction of stress granules in human HeLa cells assessed as MLN51 and FMRP marker protein at 100 uM after 8 hrs; format: functional, cell-based; summary of the method: as §8
HeLa [30] = assay: Effect on apoptosis inducing factor localization into nucleus in human HeLa cells at 20 nM after 72 hrs; format: functional, cell-based
HeLa [31] = assay: Induction of apoptosis inducing factor translocation from […] to nucleus in human HeLa cells at 50 uM after 72 hrs by DAPI staining; format: functional, cell-based
Summary of the method: (§9)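 HeLa cells treated 72 h with compound or vehicle; immunocytochemistry co-labeling with anti-AIF and anti-caspase-12 antibodies, nuclei stained with DAPI to assess nuclear localization.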

HeLa [32] = assay: Induction of caspase 12 translocation from endoplasmic reticulum to nucleus in human HeLa cells at 50 uM after 72 hrs by DAPI staining; format: functional, cell-based; summary of the method: as §9
HL-60 [33] = assay: Cytotoxicity against human HL60 cells at 20 uM after 72 hrs in presence of caspase 12 inhibitor ATAD; format: functional, cell-based
Summary of the method: (§10)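 HL60 cells treated 72 h with or without caspase-12 inhibitor ATAD (10 μM) or m-calpain inhibitor N-acetyl-Leu-Leu-methioninal (20 μM); cytotoxicity compared with vehicle.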

HL-60 [34] = assay: Cytotoxicity against human HL60 cells at 20 uM after 72 hrs in presence of m-calpain inhibitor N-acetyl-Leu-Leu-methioninal; format: functional, cell-based; summary of the method: as §10
[35] = Inhibition of capped and polyadenylated luciferase mRNA in rabbit reticulocyte lysate; format: functional, Oryctolagus cuniculus; summary of the method: as §6
H9c2 [36] = assay: Cytotoxicity against rat H9c2 cells at 20 nM after 72 hrs by FACS analysis; format: cell-based; conditions: h9c2, 72 h, 0.02 µM; summary of the method: as §2

Sequence of ATP-dependent translocase ABCB1 (P08183 whole entry): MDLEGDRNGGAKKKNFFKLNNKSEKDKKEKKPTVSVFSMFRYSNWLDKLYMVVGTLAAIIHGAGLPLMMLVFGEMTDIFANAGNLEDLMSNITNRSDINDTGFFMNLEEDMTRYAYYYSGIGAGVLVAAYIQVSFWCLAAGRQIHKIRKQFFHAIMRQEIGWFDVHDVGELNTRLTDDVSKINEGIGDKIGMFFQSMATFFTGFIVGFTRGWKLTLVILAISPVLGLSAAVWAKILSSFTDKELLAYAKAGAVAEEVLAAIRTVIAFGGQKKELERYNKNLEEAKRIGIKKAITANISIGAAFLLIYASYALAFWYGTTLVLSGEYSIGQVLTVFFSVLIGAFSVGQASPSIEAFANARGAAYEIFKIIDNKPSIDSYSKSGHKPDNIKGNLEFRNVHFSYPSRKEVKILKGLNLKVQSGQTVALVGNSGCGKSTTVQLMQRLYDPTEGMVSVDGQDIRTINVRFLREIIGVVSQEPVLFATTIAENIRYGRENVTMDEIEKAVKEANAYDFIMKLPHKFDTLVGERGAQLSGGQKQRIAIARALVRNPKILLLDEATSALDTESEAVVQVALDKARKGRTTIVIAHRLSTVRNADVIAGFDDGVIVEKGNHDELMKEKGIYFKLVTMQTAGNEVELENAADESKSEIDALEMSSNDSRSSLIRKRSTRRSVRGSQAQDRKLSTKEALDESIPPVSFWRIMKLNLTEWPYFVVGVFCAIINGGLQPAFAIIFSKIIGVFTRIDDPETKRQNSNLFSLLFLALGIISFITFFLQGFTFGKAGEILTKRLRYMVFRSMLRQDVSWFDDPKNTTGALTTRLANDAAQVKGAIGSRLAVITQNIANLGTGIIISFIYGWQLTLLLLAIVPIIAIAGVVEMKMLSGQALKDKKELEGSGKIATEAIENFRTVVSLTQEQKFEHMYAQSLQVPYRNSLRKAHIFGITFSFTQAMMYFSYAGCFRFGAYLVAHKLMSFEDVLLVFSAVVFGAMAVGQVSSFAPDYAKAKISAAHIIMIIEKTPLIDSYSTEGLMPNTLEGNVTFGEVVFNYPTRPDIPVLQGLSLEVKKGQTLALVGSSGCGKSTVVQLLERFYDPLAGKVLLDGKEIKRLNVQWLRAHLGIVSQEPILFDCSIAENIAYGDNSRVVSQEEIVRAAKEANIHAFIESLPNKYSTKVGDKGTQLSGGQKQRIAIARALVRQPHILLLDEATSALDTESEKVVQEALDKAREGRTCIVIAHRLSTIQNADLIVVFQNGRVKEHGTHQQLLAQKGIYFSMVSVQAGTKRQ

For COc1cc(OC)c2c(c1)O[C@@]1(c3ccc(Br)cc3)[C@H](c3ccccc3)C[C@@H](O)[C@@]21O, the Activity (Mus musculus [1]) was “Non-toxic”, the Activity (H9c2 [2]) was “Non-toxic” and the IC50 (KB) was < 1 nM. The IC50 (MCF7 [3]) was 1 nM, the IC50 (MCF7 [4]) was < 1 nM and the IC50 (HCT-116) was < 1 nM. For the same compound, the IC50 (HCT-15) was 1 nM, the IC50 (HL-60 [5]) was < 1 nM and the Activity [6] was “Not Active”. For the same compound, the Activity (HepG2 [7]) was “Active”, the Activity (H9c2 [8]) was “Not Active” and the Activity (H9c2 [9]) was “Not Active”. The Activity (H9c2 [10]) was “Not Active”, the IC50 (HepG2 [11]) was 4 nM and the Activity (Mus musculus [12]) was “Non-toxic”. For the same compound, the Activity (HL-60 [13]) was “Active”, the Activity (HL-60 [14]) was “Active” and the Activity (HL-60 [15]) was “Active”. The Activity (HL-60 [16]) was “inactive”, the Activity (HL-60 [17]) was “inactive” and the Activity (HL-60 [18]) was “inactive”. For the same compound, the Activity (HL-60 [19]) was “inactive”, the Activity (HL-60 [20]) was “inactive” and the Activity (HL-60 [21]) was “inactive”. For the same compound, the Activity (HL-60 [22]) was “inactive”, the Activity (HL-60 [23]) was “inactive” and the Activity (Oryctolagus cuniculus) was “Active”. The Activity (HeLa [24]) was “Active”, the Activity (HeLa [25]) was “Active” and the Activity (HeLa [26]) was “Active”. The Activity (HeLa [27]) was “Active”, the Activity (HeLa [28]) was “Active” and the Activity (HeLa [29]) was “Active”. The Activity (HeLa [30]) was “Active”, the Activity (HeLa [31]) was “Active” and the Activity (HeLa [32]) was “Active”. For the same compound, the Activity (HL-60 [33]) was “inactive”, the Activity (HL-60 [34]) was “Active” and the IC50 [35] was 200 nM. The Activity (H9c2 [36]) was “Non-toxic”.
